Laboratory results: ChEMBL document CHEMBL5058577, “EUbOPEN Chemogenomics Library 2 (Multiplex)” (2022)

Tested on: HEK-293T
Assay: Multiplex assay against HEK293T
Assay type: toxicity, cell-based
Conditions: human
In short: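 Live cells were stained at seeding with Hoechst33342, BioTracker Green Microtubule Cytoskeleton Dye, MitoTracker Red and Annexin V Alexa Fluor 680. Following compound addition, they were imaged on a CQ1 microscope at 37°C and 5% CO2 and gated by CellPathfinder machine learning into Hoechst high-intensity objects or normal cells, with normal cells split into healthy, pyknosed or fragmented nuclei and pyknosed cells into mitotic or apoptotic. Tubulin, mitochondrial-mass and membrane-permeability phenotypes are per cents of healthy-nucleus cells.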

[1] = 12 h, 1 µM, compound concentration 1 uM, replicate 1
[2] = 12 h, 1 µM, compound concentration 1 uM, replicate 2
[3] = 12 h, 10 µM, compound concentration 10 uM, replicate 1
[4] = 12 h, 10 µM, compound concentration 10 uM, replicate 2
[5] = 24 h, 1 µM, compound concentration 1 uM, replicate 1
[6] = 24 h, 1 µM, compound concentration 1 uM, replicate 2
[7] = 24 h, 10 µM, compound concentration 10 uM, replicate 1
[8] = 24 h, 10 µM, compound concentration 10 uM, replicate 2
[9] = 48 h, 1 µM, compound concentration 1 uM, replicate 1
[10] = 48 h, 1 µM, compound concentration 1 uM, replicate 2
[11] = 48 h, 10 µM, compound concentration 10 uM, replicate 1
[12] = 48 h, 10 µM, compound concentration 10 uM, replicate 2

With `O=C(CCCc1ccccc1)Nc1nc2ccccc2c(=O)s1` the “Population Apoptotic (%)” value [1] was 30%, the “Population Fragmented Nuclei (%)” value [1] was 4% and the “Population Healthy Nuclei (%)” value [1] was 83%. The “Population Hoechst High Intensity Objects (%)” value [1] was 6%, the “Population Membrane Permeable-Phenotype (%)” value [1] was 0% and the “Population Mitochondria Different-Phenotype (%)” value [1] was 37%. The “Population Mitotic Cells (%)” value [1] was 70%, the “Population Normal (%)” value [1] was 93% and the “Population Pyknosed Nuclei (%)” value [1] was 11%. The “Population Tubulin-Different-Phenotype (%)” value [1] was 32%, the “Total Cell Count” value [1] was 372 and the “Population Apoptotic (%)” value [2] was 43%. For the same compound, the “Population Fragmented Nuclei (%)” value [2] was 7%, the “Population Healthy Nuclei (%)” value [2] was 74% and the “Population Hoechst High Intensity Objects (%)” value [2] was 13%. For the same compound, the “Population Mitochondria Different-Phenotype (%)” value [2] was 63%, the “Population Mitotic Cells (%)” value [2] was 56% and the “Population Normal (%)” value [2] was 86%. The “Population Pyknosed Nuclei (%)” value [2] was 17%, the “Population Tubulin-Different-Phenotype (%)” value [2] was 36% and the “Total Cell Count” value [2] was 267. The “Population Apoptotic (%)” value [3] was 30%, the “Population Fragmented Nuclei (%)” value [3] was 10% and the “Population Healthy Nuclei (%)” value [3] was 80%. The “Population Hoechst High Intensity Objects (%)” value [3] was 9%, the “Population Membrane Permeable-Phenotype (%)” value [3] was 0% and the “Population Mitochondria Different-Phenotype (%)” value [3] was 47%. The “Population Mitotic Cells (%)” value [3] was 69%, the “Population Normal (%)” value [3] was 90% and the “Population Pyknosed Nuclei (%)” value [3] was 9%. For the same compound, the “Population Tubulin-Different-Phenotype (%)” value [3] was 27%, the “Total Cell Count” value [3] was 555 and the “Population Apoptotic (%)” value [4] was 44%. For the same compound, the “Population Fragmented Nuclei (%)” value [4] was 7%, the “Population Healthy Nuclei (%)” value [4] was 74% and the “Population Hoechst High Intensity Objects (%)” value [4] was 27%. For the same compound, the “Population Mitochondria Different-Phenotype (%)” value [4] was 68%, the “Population Mitotic Cells (%)” value [4] was 55% and the “Population Normal (%)” value [4] was 72%. The “Population Pyknosed Nuclei (%)” value [4] was 17%, the “Population Tubulin-Different-Phenotype (%)” value [4] was 26% and the “Total Cell Count” value [4] was 371. For the same compound, the “Population Apoptotic (%)” value [5] was 20%, the “Population Fragmented Nuclei (%)” value [5] was 8% and the “Population Healthy Nuclei (%)” value [5] was 81%. The “Population Hoechst High Intensity Objects (%)” value [5] was 5%, the “Population Membrane Permeable-Phenotype (%)” value [5] was 1% and the “Population Mitochondria Different-Phenotype (%)” value [5] was 21%. The “Population Mitotic Cells (%)” value [5] was 79%, the “Population Normal (%)” value [5] was 94% and the “Population Pyknosed Nuclei (%)” value [5] was 10%. The “Population Tubulin-Different-Phenotype (%)” value [5] was 15%, the “Total Cell Count” value [5] was 538 and the “Population Apoptotic (%)” value [6] was 45%. For the same compound, the “Population Fragmented Nuclei (%)” value [6] was 9%, the “Population Healthy Nuclei (%)” value [6] was 78% and the “Population Hoechst High Intensity Objects (%)” value [6] was 8%. The “Population Membrane Permeable-Phenotype (%)” value [6] was 0%, the “Population Mitochondria Different-Phenotype (%)” value [6] was 38% and the “Population Mitotic Cells (%)” value [6] was 54%. The “Population Normal (%)” value [6] was 91%, the “Population Pyknosed Nuclei (%)” value [6] was 12% and the “Population Tubulin-Different-Phenotype (%)” value [6] was 13%. For the same compound, the “Total Cell Count” value [6] was 370, the “Population Apoptotic (%)” value [7] was 33% and the “Population Fragmented Nuclei (%)” value [7] was 10%. The “Population Healthy Nuclei (%)” value [7] was 80%, the “Population Hoechst High Intensity Objects (%)” value [7] was 6% and the “Population Membrane Permeable-Phenotype (%)” value [7] was 0%. For the same compound, the “Population Mitochondria Different-Phenotype (%)” value [7] was 38%, the “Population Mitotic Cells (%)” value [7] was 66% and the “Population Normal (%)” value [7] was 93%. For the same compound, the “Population Pyknosed Nuclei (%)” value [7] was 9%, the “Population Tubulin-Different-Phenotype (%)” value [7] was 29% and the “Total Cell Count” value [7] was 661. For the same compound, the “Population Apoptotic (%)” value [8] was 52%, the “Population Fragmented Nuclei (%)” value [8] was 8% and the “Population Hoechst High Intensity Objects (%)” value [8] was 24%. For the same compound, the “Population Mitochondria Different-Phenotype (%)” value [8] was 47%, the “Population Mitotic Cells (%)” value [8] was 47% and the “Population Normal (%)” value [8] was 75%. The “Population Pyknosed Nuclei (%)” value [8] was 11%, the “Population Tubulin-Different-Phenotype (%)” value [8] was 20% and the “Total Cell Count” value [8] was 444. The “Population Apoptotic (%)” value [9] was 20%, the “Population Fragmented Nuclei (%)” value [9] was 11% and the “Population Healthy Nuclei (%)” value [9] was 82%. The “Population Hoechst High Intensity Objects (%)” value [9] was 2%, the “Population Membrane Permeable-Phenotype (%)” value [9] was 1% and the “Population Mitochondria Different-Phenotype (%)” value [9] was 15%. For the same compound, the “Population Mitotic Cells (%)” value [9] was 79%, the “Population Normal (%)” value [9] was 97% and the “Population Pyknosed Nuclei (%)” value [9] was 6%. For the same compound, the “Population Tubulin-Different-Phenotype (%)” value [9] was 11%, the “Total Cell Count” value [9] was 820 and the “Population Apoptotic (%)” value [10] was 38%. For the same compound, the “Population Fragmented Nuclei (%)” value [10] was 10%, the “Population Healthy Nuclei (%)” value [10] was 80% and the “Population Hoechst High Intensity Objects (%)” value [10] was 4%. For the same compound, the “Population Membrane Permeable-Phenotype (%)” value [10] was 0%, the “Population Mitochondria Different-Phenotype (%)” value [10] was 28% and the “Population Mitotic Cells (%)” value [10] was 61%. For the same compound, the “Population Normal (%)” value [10] was 95%, the “Population Pyknosed Nuclei (%)” value [10] was 8% and the “Population Tubulin-Different-Phenotype (%)” value [10] was 13%. For the same compound, the “Total Cell Count” value [10] was 534, the “Population Apoptotic (%)” value [11] was 22% and the “Population Fragmented Nuclei (%)” value [11] was 14%. For the same compound, the “Population Healthy Nuclei (%)” value [11] was 79%, the “Population Hoechst High Intensity Objects (%)” value [11] was 4% and the “Population Membrane Permeable-Phenotype (%)” value [11] was 0%. For the same compound, the “Population Mitochondria Different-Phenotype (%)” value [11] was 21%, the “Population Mitotic Cells (%)” value [11] was 77% and the “Population Normal (%)” value [11] was 95%. For the same compound, the “Population Pyknosed Nuclei (%)” value [11] was 6%, the “Population Tubulin-Different-Phenotype (%)” value [11] was 16% and the “Total Cell Count” value [11] was 984. The “Population Apoptotic (%)” value [12] was 68%, the “Population Fragmented Nuclei (%)” value [12] was 13% and the “Population Healthy Nuclei (%)” value [12] was 77%. For the same compound, the “Population Hoechst High Intensity Objects (%)” value [12] was 11%, the “Population Membrane Permeable-Phenotype (%)” value [12] was 1% and the “Population Mitochondria Different-Phenotype (%)” value [12] was 30%. The “Population Mitotic Cells (%)” value [12] was 31%, the “Population Normal (%)” value [12] was 88% and the “Population Pyknosed Nuclei (%)” value [12] was 9%. The “Total Cell Count” value [12] was 567.
